Bioassay records as filed in PubChem.
Rows were chosen to be rich in hits. Some 2.3% of all compounds tested hit in one or more screens of this group.
C2C12 statin: suppressors of simvastatin-induced myotoxicity in C2C12 myotubes; actives 0.78% (n = 330,000); ATP luminescence, 48 h; scaled: DMSO 0, geranylgeraniol control 100; rescue of ATP level, % at 7.49 µM;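 active means mean ATP rescue above about 67%, or every replicate alone reaching that limit, limit read from the data, passing the limit was not always enough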;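 further: myotubes were challenged with 10 µM simvastatin during compound exposure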
PDI inh: PDI (human) enzyme inhibition; inhibition, % at 10 µM; PDI insulin aggregation turbidity, A650, 90 min; actives 0.052% (n = 350,000);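 active means mean inhibition across replicates of 30% or more, whatever share of single replicates reach that level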
Target sequence (P07237 whole entry, looked up): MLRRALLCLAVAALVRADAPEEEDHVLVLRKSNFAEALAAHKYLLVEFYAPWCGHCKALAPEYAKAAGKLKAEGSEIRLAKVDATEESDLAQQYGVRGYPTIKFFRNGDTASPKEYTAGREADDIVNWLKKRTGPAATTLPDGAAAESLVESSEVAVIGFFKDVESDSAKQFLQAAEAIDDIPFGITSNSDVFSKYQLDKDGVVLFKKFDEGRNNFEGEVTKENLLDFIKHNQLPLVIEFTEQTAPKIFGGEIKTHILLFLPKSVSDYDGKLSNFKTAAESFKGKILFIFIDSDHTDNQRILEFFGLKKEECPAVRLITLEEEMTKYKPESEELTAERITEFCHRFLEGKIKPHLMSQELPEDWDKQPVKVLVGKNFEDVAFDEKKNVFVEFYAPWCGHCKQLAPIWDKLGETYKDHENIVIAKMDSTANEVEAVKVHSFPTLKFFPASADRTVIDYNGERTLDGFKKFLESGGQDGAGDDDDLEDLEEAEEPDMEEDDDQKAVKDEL
Cneo AK release: Cryptococcus neoformans lysis via adenylate kinase release. actives 0.2% (n = 360,000). C. neoformans lysis, adenylate kinase release luminescence, 4 h; normalised: neutral wells 0, clomiphene wells 100. lysis activity, % at 15 µM. AID 651654;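 active means mean lysis activity across replicates of at least 80%, whatever share of replicates individually reach that level; inactive means mean lysis activity below 80%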
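Test system: log-phase Cryptococcus neoformans yeast cells; Quantity: yeast cell density of 5 × 10^6 cells/mL; Buffer or medium: YPD; Doses: single compound concentration per well; Timing: 4 h at 37 °C static, read 1 h later; Measured by: AK luminescence; Read-out basis: lysis from increased AK signal; Control set: Clomiphene as positive control.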
DENV2 CPE rescue: inhibitors of DENV2 cytopathic effect | DENV2-infected cells, cytopathic effect rescue, plate reader | CPE inhibition, % at 9.99 µM | actives 1.7% (n = 350,000); in the data active means CPE inhibition above about 20%, passing the limit was not always enough; tested in BHK-21 cells;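 further: 0% = median of neutral control wells and 100% = median of positive control wells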
ERp5 block: ERp5 (human) disulfide isomerase inhibition; actives 0.05% (n = 350,000); Q15084; inhibition, % at 9.99 µM; ERp5 insulin aggregation, absorbance 650 nm, 90 min;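 active means mean replicate inhibition above about 25%, with every replicate also reaching it, limit read from the data, passing the limit was not always enough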
CFTR F508del cor: CFTR F508del correction in bronchial cells. CFBE cells, YFP halide quenching; stimulated with forskolin plus potentiator P3; % fluorescence drop versus neutral controls. activity (quench increase), % at 7.58 µM. actives 0.36% (n = 350,000);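 active means mean added fluorescence quench of at least 8% versus neutral control, with both replicates also reaching 8%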;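 further: cells transiently co-express mutant CFTR-F508del with the halide-sensitive YFP; corrector assay measuring rescue of mutant channel to the surface after 24 h compound exposure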
* marks the source's active call; other numbers are inactive results; ? = inconclusive; · = not tested or not shown.

SMILES	C2C12 statin	PDI inh	Cneo AK release	DENV2 CPE rescue	ERp5 block	CFTR F508del cor
c1ccc2c(c1)N1CCCN=C1N2CCN1CCCCC1	·	9	·	10	2	8.9*
CCC(=O)N1C[C@H](O)COC[C@@H]2O[C@@H](CC(=O)NCc3ccccc3Cl)CC[C@H]21	7	·	117*	5	-3	1
Cc1cc(C)nc(-n2nc(C)c3c(C(F)F)cc(C)nc32)n1	115*	-5	-1	·	·	·
O=C(C[C@@H]1C[C@H]2c3cc(NC(=O)c4cccnc4)ccc3O[C@H]2[C@@H](CO)O1)NC1CCCCC1	1	·	55	3	0	-1
S=C(NCc1ccco1)N1CCN(C(c2ccccc2)c2ccccc2)CC1	86*	1	8	-2	3	·
Cc1ccc(CNC(=O)CSc2ccc(-c3ccccn3)nn2)cc1	·	-7	·	-2	-11	0
O=C(NCC[C@@H]1CC[C@@H](NC(=O)C2CCOCC2)[C@@H](CO)O1)Nc1ccc(Cl)cc1	-16	·	-7	38*	5	0
C[C@@H]1CCCCO[C@H](CN(C)S(=O)(=O)c2ccc(Cl)cc2)[C@@H](C)CN([C@H](C)CO)C(=O)c2cc(NC(=O)CCCCCC(=O)Nc3ccccc3N)ccc2O1	·	·	·	-7	4	0
Cc1noc(C)c1NC(=O)Nc1ccc2c(c1)CC(=O)N([C@@H](C)CO)C[C@@H](C)[C@H](CN(C)C(=O)Nc1ccc(C(F)(F)F)cc1)O2	9	·	0	-11	8	1
COc1ccc(S(=O)(=O)Nc2cccc3c2O[C@@H](CN(C)S(C)(=O)=O)[C@@H](C)CN([C@@H](C)CO)C3=O)cc1	·	·	57	120*	5	1
Cc1ccc(-c2cnc3c(c2)C(=O)N([C@@H](C)CO)C[C@@H](C)[C@H](CN(C)CC2CCCC2)O3)cc1	-38	·	-6	6	7	0
Cc1onc(-c2ccncc2)c1C(=O)O	106*	-2	-3	·	·	·
COc1ccc(S(=O)(=O)N(C)C[C@@H]2Oc3c(NC(=O)C4CCCCC4)cccc3C(=O)N([C@H](C)CO)C[C@@H]2C)cc1	4	·	1	20*	2	0
CO[C@@H]1CN(C)C(=O)c2ccc(NC(=O)c3ccccc3)cc2OC[C@@H](C)N(C(=O)CN(C)C)C[C@@H]1C	·	·	·	8	·	4
Cc1ccc(-c2ccc3c(c2)O[C@H](CN(C)Cc2ccc(F)cc2)[C@H](C)CN([C@H](C)CO)S3(=O)=O)cc1	-21	·	90*	9	-4	2
C[C@H]1CN([C@@H](C)CO)C(=O)Cc2cc(NC(=O)Nc3cccc4ccccc34)ccc2O[C@H]1CN(C)Cc1ccc(Oc2ccccc2)cc1	22	·	3	-7	-1	-2
COc1ccccc1-c1cn(CC[C@H]2CC[C@@H](NC(=O)c3cnccn3)[C@@H](CO)O2)nn1	3	·	2	·	3	-3
O=C(C[C@H]1CC[C@H]2[C@@H](COC[C@@H](O)CN2Cc2ccc(Oc3ccccc3)cc2)O1)N1CCc2ccccc2C1	40	·	4	13	1	0
CC1(c2nnc(-c3ccc(Cl)cc3)o2)CC(c2ccncc2)=NO1 (stereo not drawn)	2	-4	0	?	6	0
O=C(O)c1ccc(N2C(=O)C3ON(c4ccccc4)C(c4ccccc4F)C3C2=O)cc1 (stereo not drawn)	2	-7	2	·	·	·
CCOc1cc(C(=O)NCCOC)ccc1OC	120*	7	-2	·	·	·
CC1CCc2c(sc(NC(=O)c3ccccc3C(=O)O)c2C#N)C1 (stereo not drawn)	·	8	·	-3	1	-2
CC(C)(C)NC(=O)COc1coc(CN2CCN(Cc3ccccc3)CC2)cc1=O	4	-14	0	57*	0	0
C[C@H]1CN([C@@H](C)CO)C(=O)c2cccc(NC(=O)c3ccncc3)c2O[C@@H]1CN(C)S(=O)(=O)c1ccc(F)cc1	-1	·	-2	?	4	-1
Cc1ccc(S(=O)(=O)N[C@H]2CC[C@@H](CCn3cc(C(C)C)nn3)O[C@@H]2CO)cc1	-3	·	6	?	0	0
SMILES	C2C12 statin	PDI inh	Cneo AK release	DENV2 CPE rescue	ERp5 block	CFTR F508del cor
Cc1ccc(S(=O)(=O)Nc2ccc3c(c2)C(=O)N([C@@H](C)CO)C[C@H](C)[C@H](CN(C)Cc2ccc(C(=O)Nc4ccccc4N)cc2)O3)cc1	?	·	-2	-7	-2	-1
C[C@H]1CN([C@@H](C)CO)C(=O)c2cc(NC(=O)Nc3ccc(F)cc3)ccc2O[C@H]1CN(C)Cc1ccc(C(=O)O)cc1	4	·	0	17	-4	0
O=C(NC1CCCC1)N1CCCCN2[C@@H](CO)[C@@H](c3ccc(/C=C/c4ccccc4)cc3)[C@@H]2C1	14	·	15	-22	0	-4
C[C@@H]1CCCCO[C@H](CN(C)C(=O)Nc2ccc(F)cc2)[C@@H](C)CN([C@@H](C)CO)C(=O)c2cc(NS(=O)(=O)c3ccc(Cl)cc3)ccc2O1	·	·	0	7	3	-1
COc1ccc(S(=O)(=O)Nc2ccc3c(c2)C(=O)N([C@@H](C)CO)C[C@@H](C)[C@H](CN(C)C(=O)Cc2ccccc2)OCCCC[C@H](C)O3)cc1	·	·	-6	24*	-3	1
CCOc1ccccc1OCCOc1ccccc1OC(C)C	·	-1	-2	·	·	·
O=C(CCCCC(=O)Nc1ccc(F)cc1)Nc1ccc(F)cc1	9	-1	1	13	3	-1
COc1ccc(CCNc2c3ccccc3nc3ccccc23)cc1OC	·	-2	-3	0	1	10*
COc1ccc(S(=O)(=O)Nc2ccc3c(c2)C(=O)N([C@@H](C)CO)C[C@H](C)[C@@H](CN(C)S(=O)(=O)c2cccs2)OCCCC[C@@H](C)O3)cc1	79*	·	-1	-3	0	3
COc1ccc(S(=O)(=O)Nc2ccc3c(c2)C(=O)N([C@H](C)CO)C[C@@H](C)[C@@H](CN(C)S(=O)(=O)c2ccc(F)cc2)OCCCC[C@H](C)O3)cc1	141*	·	-1	2	-7	-2
CC1=Nn2c(nnc2-c2n[nH]c3c2CCC3)SC1	-15	0	2	·	·	·
C[C@H](O)C#Cc1cnc2c(c1)C(=O)N([C@@H](C)CO)C[C@H](C)[C@@H](CN(C)CC1CCCC1)O2	-3	·	9	-7	17	1
CCC(=O)N1CCC2(CC1)CN(S(C)(=O)=O)[C@@H](CO)c1[nH]c3cc(OC)ccc3c12	·	·	·	14	·	1
C[C@H](CO)N1C[C@H](C)[C@H](CN(C)Cc2ccncc2)Oc2ccc(NC(=O)Cn3cnnn3)cc2CC1=O	-22	·	0	23*	0	1
